Legend:
[1] = target: T1, Adrenergic receptor alpha-2 (Rattus norvegicus, UniProt P22086+P19328+P22909); assay: pA2 value was measured in Alpha-2 adrenergic receptor against clonidine in rat vas deferens.
T1 sequence (P22086 whole entry): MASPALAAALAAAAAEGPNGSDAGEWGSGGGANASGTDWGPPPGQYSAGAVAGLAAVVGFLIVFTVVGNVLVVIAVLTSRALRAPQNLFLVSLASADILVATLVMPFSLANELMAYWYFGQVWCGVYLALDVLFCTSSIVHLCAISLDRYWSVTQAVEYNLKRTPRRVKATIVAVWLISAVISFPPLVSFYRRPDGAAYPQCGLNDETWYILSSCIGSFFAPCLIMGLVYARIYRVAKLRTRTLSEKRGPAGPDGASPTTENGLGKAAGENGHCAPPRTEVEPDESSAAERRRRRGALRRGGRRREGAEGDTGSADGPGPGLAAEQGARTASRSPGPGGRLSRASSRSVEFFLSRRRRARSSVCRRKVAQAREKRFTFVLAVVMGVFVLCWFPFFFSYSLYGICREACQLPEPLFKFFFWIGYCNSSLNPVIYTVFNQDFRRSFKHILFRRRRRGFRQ
T1 sequence (P19328 whole entry): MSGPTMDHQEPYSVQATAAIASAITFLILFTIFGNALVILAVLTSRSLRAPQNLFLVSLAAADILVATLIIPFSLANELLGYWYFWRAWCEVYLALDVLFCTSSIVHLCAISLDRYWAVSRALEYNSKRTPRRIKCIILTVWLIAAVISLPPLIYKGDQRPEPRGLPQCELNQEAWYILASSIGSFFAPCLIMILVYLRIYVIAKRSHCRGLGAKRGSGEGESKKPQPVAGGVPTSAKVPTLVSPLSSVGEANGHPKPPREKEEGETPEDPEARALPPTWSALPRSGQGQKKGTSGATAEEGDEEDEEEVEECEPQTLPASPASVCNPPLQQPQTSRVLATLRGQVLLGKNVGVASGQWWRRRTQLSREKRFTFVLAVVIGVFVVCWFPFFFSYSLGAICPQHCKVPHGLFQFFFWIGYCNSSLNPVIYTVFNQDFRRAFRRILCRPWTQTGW
T1 sequence (P22909 whole entry): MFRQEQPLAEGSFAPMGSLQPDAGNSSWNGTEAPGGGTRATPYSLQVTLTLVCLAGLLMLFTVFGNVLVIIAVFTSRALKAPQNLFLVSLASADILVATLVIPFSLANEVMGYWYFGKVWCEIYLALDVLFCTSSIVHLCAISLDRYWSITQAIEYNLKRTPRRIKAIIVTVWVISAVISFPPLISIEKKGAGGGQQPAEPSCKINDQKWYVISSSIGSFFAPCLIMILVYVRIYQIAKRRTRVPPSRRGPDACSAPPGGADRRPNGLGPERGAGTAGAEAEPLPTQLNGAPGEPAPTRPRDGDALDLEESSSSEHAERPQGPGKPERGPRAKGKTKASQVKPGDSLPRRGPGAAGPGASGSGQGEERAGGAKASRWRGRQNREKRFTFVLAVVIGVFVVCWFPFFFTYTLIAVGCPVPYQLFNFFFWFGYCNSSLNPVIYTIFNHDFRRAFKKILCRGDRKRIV
Method in brief: (§1)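 Schild analysis with slope constrained to -1.0. Log(DR−1) was measured at three antagonist concentrations for α1 (norepinephrine) and four for α2 (clonidine), each tested at least five times. DR is the agonist ED50 with antagonist divided by that without. Curve parallelism was checked by linear regression (p < 0.05). Values are ± standard error of estimate.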

[2] = Selectivity ratio (alpha1/alpha2) of the compound
Method in brief: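 α1/α2 selectivity is the antilog of the difference between pA2 at α1- and α2-adrenoreceptors. Each pA2 comes from Schild plots against norepinephrine (α1) or clonidine (α2).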

[3] = target: T2, Adrenergic receptor alpha-1 (Rattus norvegicus, UniProt P15823+P23944+P43140); assay: pIC50 value was measured in Alpha-1 adrenergic receptor against norepinephrine in rat vas deferens.
T2 sequence (P15823 whole entry): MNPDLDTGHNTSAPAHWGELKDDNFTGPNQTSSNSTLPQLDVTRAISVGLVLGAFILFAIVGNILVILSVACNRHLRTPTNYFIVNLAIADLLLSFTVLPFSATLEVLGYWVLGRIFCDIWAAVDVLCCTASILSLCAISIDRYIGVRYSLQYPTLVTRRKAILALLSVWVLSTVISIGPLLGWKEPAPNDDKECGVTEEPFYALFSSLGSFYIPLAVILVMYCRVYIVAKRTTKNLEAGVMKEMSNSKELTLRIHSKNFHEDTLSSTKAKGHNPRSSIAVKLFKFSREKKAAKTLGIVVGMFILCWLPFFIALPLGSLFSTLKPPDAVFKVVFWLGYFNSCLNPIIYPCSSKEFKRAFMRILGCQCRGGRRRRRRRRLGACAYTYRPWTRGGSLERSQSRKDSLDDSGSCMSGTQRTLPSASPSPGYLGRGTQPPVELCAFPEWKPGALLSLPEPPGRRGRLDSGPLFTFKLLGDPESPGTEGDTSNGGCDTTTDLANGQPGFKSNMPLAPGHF
T2 sequence (P23944 whole entry): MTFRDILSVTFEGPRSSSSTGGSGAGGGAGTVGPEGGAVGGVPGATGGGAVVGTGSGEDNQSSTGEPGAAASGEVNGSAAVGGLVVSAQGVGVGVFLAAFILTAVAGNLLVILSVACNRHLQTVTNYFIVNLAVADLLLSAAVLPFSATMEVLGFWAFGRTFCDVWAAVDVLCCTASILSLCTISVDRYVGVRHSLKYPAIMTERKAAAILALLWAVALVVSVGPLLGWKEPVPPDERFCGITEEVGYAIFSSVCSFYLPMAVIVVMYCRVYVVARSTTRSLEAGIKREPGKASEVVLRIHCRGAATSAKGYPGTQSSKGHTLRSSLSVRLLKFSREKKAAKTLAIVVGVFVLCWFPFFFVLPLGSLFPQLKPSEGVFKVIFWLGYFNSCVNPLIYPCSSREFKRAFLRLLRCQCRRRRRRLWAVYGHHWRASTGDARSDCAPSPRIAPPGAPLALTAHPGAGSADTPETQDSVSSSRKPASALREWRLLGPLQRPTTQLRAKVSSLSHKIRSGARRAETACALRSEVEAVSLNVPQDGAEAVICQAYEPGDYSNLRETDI
T2 sequence (P43140 whole entry): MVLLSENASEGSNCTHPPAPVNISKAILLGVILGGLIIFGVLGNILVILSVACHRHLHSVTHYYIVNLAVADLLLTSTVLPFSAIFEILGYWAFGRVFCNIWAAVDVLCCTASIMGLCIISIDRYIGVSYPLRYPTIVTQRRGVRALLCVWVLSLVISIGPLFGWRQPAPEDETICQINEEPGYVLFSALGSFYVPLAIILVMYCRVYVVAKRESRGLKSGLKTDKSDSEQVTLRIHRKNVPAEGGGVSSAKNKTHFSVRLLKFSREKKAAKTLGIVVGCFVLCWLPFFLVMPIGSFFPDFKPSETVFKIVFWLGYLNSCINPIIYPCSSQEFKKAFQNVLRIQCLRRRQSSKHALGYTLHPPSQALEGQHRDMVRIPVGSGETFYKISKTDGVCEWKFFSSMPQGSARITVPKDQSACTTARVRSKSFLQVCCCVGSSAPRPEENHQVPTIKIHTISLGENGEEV

[4] = target: T1, Adrenergic receptor alpha-2; assay: pA2 value was measured in aAlpha-2 adrenergic receptor against clonidine in rat vas deferens.; method in brief: as §1
[5] = target: T2, Adrenergic receptor alpha-1; assay: pA2 value was measured in Alpha-1 adrenergic receptor against norepinephrine in rat vas deferens.; method in brief: as §1

COc1cccc(OC)c1OCCNC[C@H]1Oc2ccccc2O[C@H]1c1ccccc1
pA2 [1]: 4.49
Selectivity ratio [2]: 6
pIC50 [3]: 5.29

COc1cccc(OC)c1OCCNC[C@H]1Oc2ccccc2OC1c1ccccc1 (stereo partly specified)
pA2 [4]: 6.4
pA2 [5]: 9.3

COc1cccc(OC)c1OCCNC[C@H]1Oc2ccccc2O[C@@H]1c1ccccc1
pA2 [1]: 4.22
pA2 [5]: 8.59
Selectivity ratio [2]: 23400

COc1cccc(OC)c1OCCNC[C@H]1C(=O)c2ccccc2O[C@@H]1c1ccccc1
pA2 [1]: 4.85
pA2 [5]: 8.27
Selectivity ratio [2]: 2630
